Data reported in ChEMBL document CHEMBL1125478, “The discovery of (2S,3S)-cis-2-(diphenylmethyl)-N-[(2-methoxyphenyl)methyl]-1- azabicyclo[2.2.2]-octan-3-amine as a novel, nonpeptide substance P antagonisst” (J Med Chem, 1992).

Legend:
[1] = system: Rattus norvegicus; assay: Inhibition of SP-induced salvation after intraperitoneal administration of the durg at a concentration of 50 mg/kg in rats; type: functional; conditions: ip
Summary of the method: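 Fasted male Sprague-Dawley rats given compound 50 mg/kg ip in 0.05 N HCl, or saline, 30 min before SP 4.7 nmol/kg by tail vein under pentobarbital. Saliva collected on preweighed swabs until response subsided (about 4 min), weighed. Percent inhibition of SP response.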

[2] = system: Cavia porcellus; assay: (§1) Inhibition of SP-induced plasma extravasation in guinea pig after peroral administration at a dose 15 mg/kg; type: functional; conditions: route oral
Summary of the method: (§2)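 Male Hartley guinea pigs (350-400 g), pentobarbital-anaesthetised; Evans Blue 30 mg/kg iv, then 5 min later SP (20 nM, 50 μL/site) intradermally. Dorsal skin punches extracted in formamide 24 h, 60 °C; OD 600 nm.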

[3] = organism: Cavia porcellus; assay: Inhibition of capsaicin-induced plasma extravasation after 10 mL injection of 30 uM capsaicin in to the peritoneal cavity of guinea pig ureter; type: functional
Summary of the method: (§3)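 Fasted male Hartley guinea pigs (300-400 g), pentobarbital-anaesthetised; Evans Blue 30 mg/kg iv, then capsaicin 30 μM, 10 mL intraperitoneally. Compound 10 mg/kg po 1 h prior. Ureter removed after 10 min, formamide-extracted 24 h at 60 °C, OD 600 nm.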

[4] = molecular target: Substance-P receptor (Homo sapiens, UniProt P25103); assay: Binding affinity towards Tachykinin receptor 1 in human IM-9 cells using [3H]-substance P as ligand; type: cell-based
Summary of the method: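 Displacement of [³H]SP (0.5 nM final) from human IM-9 cell preparation in 50 mM TRIS-HCl pH 7.7 with MnCl2, BSA, bacitracin, leupeptin, […], phosphoramidon; 20 min, room temperature, dark. Filtration on polyethylenimine-soaked GF/B filters, scintillation counting. IC50 from six-point curves, duplicates; mean ± SEM of three experiments.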

[5] = system: Cavia porcellus; assay: Inhibition of capsaicin-induced plasma extravasation in guinea pig ureter after intraperitoneal injection; type: functional; conditions: ip; summary of the method: as §3
[6] = molecular target: T1, Neuromedin-K receptor (Cavia porcellus, UniProt P30098); assay: Inhibitory activity against Tachykinin receptor 3 in guinea pig cortex [125I]-BH-eledoisin as radioligand
T1 sequence (P30098 whole entry): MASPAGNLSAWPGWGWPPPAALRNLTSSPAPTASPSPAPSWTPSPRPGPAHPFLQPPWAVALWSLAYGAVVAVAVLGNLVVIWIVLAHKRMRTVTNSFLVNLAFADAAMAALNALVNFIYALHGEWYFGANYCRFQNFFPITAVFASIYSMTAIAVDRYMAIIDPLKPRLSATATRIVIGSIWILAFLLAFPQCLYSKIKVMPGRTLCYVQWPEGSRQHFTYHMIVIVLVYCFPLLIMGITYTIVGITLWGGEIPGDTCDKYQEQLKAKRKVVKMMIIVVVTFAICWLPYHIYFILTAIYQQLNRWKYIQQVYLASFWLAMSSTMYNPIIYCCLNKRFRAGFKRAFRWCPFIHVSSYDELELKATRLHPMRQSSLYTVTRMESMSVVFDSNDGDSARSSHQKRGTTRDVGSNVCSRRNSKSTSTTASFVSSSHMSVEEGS
Summary of the method: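 Guinea pig cortical membranes (6 mg/mL) in 50 mM Tris-HCl with 1 mM MnCl₂, 50 μg/mL chymostatin, 0.02% BSA and 0.1 nM [¹²⁵I]BH-eledoisin final, with test compound, 60 min at 22 °C. Nonsaturable binding defined with 1 μM eledoisin. Filtration and radioactivity counting.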

[7] = molecular target: T2, Substance-K receptor (Mesocricetus auratus, UniProt P51144); assay: Inhibitory activity against [125I]neurokinin binding to Tachykinin receptor 2 in hamster urinary bladder
T2 sequence (P51144 whole entry): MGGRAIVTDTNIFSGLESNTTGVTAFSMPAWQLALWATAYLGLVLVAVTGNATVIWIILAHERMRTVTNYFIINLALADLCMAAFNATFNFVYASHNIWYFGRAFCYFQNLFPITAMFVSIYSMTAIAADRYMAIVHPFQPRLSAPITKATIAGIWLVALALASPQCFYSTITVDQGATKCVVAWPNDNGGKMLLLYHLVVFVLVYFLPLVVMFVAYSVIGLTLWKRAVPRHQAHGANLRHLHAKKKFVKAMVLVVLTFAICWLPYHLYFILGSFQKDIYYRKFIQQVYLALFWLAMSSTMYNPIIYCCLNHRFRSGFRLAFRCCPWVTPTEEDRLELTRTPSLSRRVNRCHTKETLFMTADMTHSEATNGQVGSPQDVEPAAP

[8] = system: Cavia porcellus; assay: as §1; type: functional; conditions: route oral; remark: listed apart in the source
Summary of the method: as §2, with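 “intradermally. Compound 15 mg/kg po 1 h before SP.” for “intradermally.”, “nm. Percent inhibition or ED50 with 95% confidence limits.” for “nm.”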

[9] = organism: Cavia porcellus; assay: Ability to block SP-induced excitation of neurons in the locus coeruleus in guinea pig brain; type: functional

Substance-P receptor, sequence (P25103 whole entry): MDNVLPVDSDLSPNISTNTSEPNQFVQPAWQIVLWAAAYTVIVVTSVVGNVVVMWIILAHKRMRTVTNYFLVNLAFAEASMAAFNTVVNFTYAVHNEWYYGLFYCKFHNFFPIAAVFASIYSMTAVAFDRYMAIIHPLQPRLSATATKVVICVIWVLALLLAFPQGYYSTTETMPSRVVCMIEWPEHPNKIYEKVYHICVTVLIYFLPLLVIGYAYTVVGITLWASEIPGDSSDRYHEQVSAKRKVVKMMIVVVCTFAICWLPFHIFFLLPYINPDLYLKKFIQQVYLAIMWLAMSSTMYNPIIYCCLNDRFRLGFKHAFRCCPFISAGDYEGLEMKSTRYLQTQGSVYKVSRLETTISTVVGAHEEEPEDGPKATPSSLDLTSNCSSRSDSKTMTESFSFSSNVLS

Compound	inhibition in vivo at 50 mg/kg [1]	inhibition in vivo at 15 mg/kg [2]	Inhibition [3]	IC50 [4]	ED50 [5]	IC50 [6]	IC50 [7]	ED50 [8]	IC50 [9]
Clc1ccc(CN[C@H]2C3CCN(CC3)[C@H]2C(c2ccccc2)c2ccccc2)cc1	< 27%	8%	34%						
COc1ccccc1CN[C@H]1C2CCC(CC2)[C@H]1C(c1ccccc1)c1ccccc1		-9%	-67%	> 32000 nM					
Clc1cccc(CN[C@H]2C3CCN(CC3)[C@H]2C(c2ccccc2)c2ccccc2)c1	< 52.8%	-6%	23%						
COc1ccccc1CN[C@H]1C2CCN(CC2)[C@@H]1C(c1ccccc1)c1ccccc1	11.3%	28%	18%						
COc1ccccc1CN[C@H]1C2CCN(CC2)[C@H]1Cc1ccccc1	0%	35%	-30%	487 nM					
c1ccc(CN[C@H]2C3CCN(CC3)[C@H]2C(c2ccccc2)c2ccccc2)cc1	0%	-9%	-21%	16 nM					
Clc1ccccc1CN[C@H]1C2CCN(CC2)[C@H]1C(c1ccccc1)c1ccccc1	< 43.9%	38%			7 mg/kg				
COc1ccccc1CN[C@H]1C2CCN(CC2)[C@H]1C(c1ccccc1)c1ccccc1 [CP-96345]	< 76.2%				2.3 mg/kg	> 10000 nM	> 10000 nM	4.4 mg/kg	90 nM
COc1ccccc1CN(C)[C@H]1C2CCN(CC2)[C@H]1C(c1ccccc1)c1ccccc1		13%	-13%						
COc1ccccc1CN[C@@H]1C2CCN(CC2)[C@@H]1C(c1ccccc1)c1ccccc1	< 66.9%	39%			6 mg/kg				
CCc1ccccc1CN[C@H]1C2CCN(CC2)[C@H]1C(c1ccccc1)c1ccccc1	16.7%	79%		16.7 nM	4 mg/kg				
